Reference: ChEMBL document CHEMBL5357072, “Structural Modification of Noscapine via Photoredox/Nickel Dual Catalysis for the Discovery of S-Phase Arresting Agents” (ACS Med Chem Lett, 2024)

How the values were obtained:
Type in all cases: functional
Details in all cases: read-out: GI
NB-4 = test: Antiproliferative activity against human NB4 cells assessed as cell growth inhibition at 10 uM incubated for 48 hrs by CCK8 assay relative to control
Method in brief: (§1)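 Single-concentration screen of six cancer cell lines. Cells were exposed to 10 μM compound and growth was measured by CCK-8 assay. Results are reported as inhibition rate at 10 μM.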

MOLM-13 = test: Antiproliferative activity against human MOLM-13 cells assessed as cell growth inhibition at 10 uM incubated for 48 hrs by CCK8 assay relative to control; method in brief: as §1
JeKo-1 = test: Antiproliferative activity against human JeKo-1 cells assessed as cell growth inhibition at 10 uM incubated for 48 hrs by CCK8 assay relative to control; method in brief: as §1
A549 = test: Antiproliferative activity against human A549 cells assessed as cell growth inhibition at 10 uM incubated for 48 hrs by CCK8 assay relative to control; method in brief: as §1
HeLa = test: Antiproliferative activity against human HeLa cells assessed as cell growth inhibition at 10 uM incubated for 48 hrs by CCK8 assay relative to control; method in brief: as §1
U-251 = test: Antiproliferative activity against human U-251 cells assessed as cell growth inhibition at 10 uM incubated for 48 hrs by CCK8 assay relative to control; method in brief: as §1

Row | SMILES | inhibition of growth at 10 µM (NB-4) | inhibition of growth at 10 µM (MOLM-13) | inhibition of growth at 10 µM (JeKo-1) | inhibition of growth at 10 µM (A549) | inhibition of growth at 10 µM (HeLa) | inhibition of growth at 10 µM (U-251)
1 | COCCCc1c2c(c(OC)c3c1OCO3)[C@H]([C@H]1OC(=O)c3c1ccc(OC)c3OC)N(C(=O)OC(C)(C)C)CC2 | 27.2% | 30.4% | 23.3% | < 5% | < 5% | < 5%
2 | COc1ccc2c(c1OC)C(=O)O[C@@H]2[C@H]1c2c(c(C3CCCC3)c3c(c2OC)OCO3)CCN1C(=O)OC(C)(C)C | 11.6% | 40% | 5.81% | < 5% | < 5% | < 5%
3 | COc1ccc2c(c1OC)C(=O)O[C@@H]2[C@H]1c2c(c(CCCCCC#N)c3c(c2OC)OCO3)CCN1C(=O)OC(C)(C)C | 14.1% | 46.3% | 19.9% | < 5% | 16.1% | 19.1%
4 | COc1ccc2c(c1OC)C(=O)O[C@@H]2[C@H]1c2c(c(C3CN(C(=O)OC(C)(C)C)C3)c3c(c2OC)OCO3)CCN1C(=O)OC(C)(C)C | 30.1% | 49.7% | 17.6% | < 5% | < 5% | < 5%
5 | COc1ccc2c(c1OC)C(=O)O[C@@H]2[C@H]1c2c(c(CC3CCCCC3)c3c(c2OC)OCO3)CCN1C(=O)OC(C)(C)C | < 5% | 29.3% | < 5% | < 5% | < 5% | < 5%
6 | COc1ccc2c(c1OC)C(=O)O[C@@H]2[C@H]1c2c(c(CC3CCCO3)c3c(c2OC)OCO3)CCN1C(=O)OC(C)(C)C (some centres not stated) | 7.48% | 44.9% | 15.6% | < 5% | 24.7% | 29.8%
7 | COc1ccc2c(c1OC)C(=O)O[C@@H]2[C@H]1c2c(c(C3CCC3)c3c(c2OC)OCO3)CCN1C(=O)OC(C)(C)C | 13.5% | 40.4% | < 5% | < 5% | < 5% | < 5%
8 | COc1ccc2c(c1OC)C(=O)O[C@@H]2[C@H]1c2c(c(CC3CCCN3C(=O)OC(C)(C)C)c3c(c2OC)OCO3)CCN1C(=O)OC(C)(C)C (some centres not stated) | 29.7% | 48.1% | 15.7% | < 5% | 8.57% | < 5%
9 | COc1ccc2c(c1OC)C(=O)O[C@@H]2[C@H]1c2c(c(CCCNC(=O)OC(C)(C)C)c3c(c2OC)OCO3)CCN1C(=O)OC(C)(C)C | 28.9% | 48.2% | 10.6% | < 5% | < 5% | < 5%
10 | COc1ccc2c(c1OC)C(=O)O[C@@H]2[C@H]1c2c(c(CCCC(F)(F)F)c3c(c2OC)OCO3)CCN1C(=O)OC(C)(C)C | 31.5% | 36% | 25.6% | < 5% | < 5% | < 5%
11 | COc1ccc2c(c1OC)C(=O)O[C@@H]2[C@H]1c2c(c(CC3CCN3C(=O)OC(C)(C)C)c3c(c2OC)OCO3)CCN1C(=O)OC(C)(C)C (some centres not stated) | 13.8% | 43.2% | 12.9% | < 5% | < 5% | < 5%
12 | COc1ccc2c(c1OC)C(=O)O[C@@H]2[C@H]1c2c(c(CCNC(=O)OC(C)(C)C)c3c(c2OC)OCO3)CCN1C(=O)OC(C)(C)C | 29.9% | 43.5% | 14% | < 5% | < 5% | < 5%
13 | COc1ccc2c(c1OC)C(=O)O[C@@H]2[C@H]1c2c(c(C3CC3)c3c(c2OC)OCO3)CCN1C(=O)OC(C)(C)C | 7.63% | 19.5% | 6.87% | < 5% | < 5% | < 5%
14 | COc1ccc2c(c1OC)C(=O)O[C@@H]2[C@H]1c2c(c(CC3CCN(C(=O)OC(C)(C)C)CC3)c3c(c2OC)OCO3)CCN1C(=O)OC(C)(C)C | 37.3% | 58.1% | 22.7% | < 5% | < 5% | < 5%
15 | COc1ccc2c(c1OC)C(=O)O[C@@H]2[C@H]1c2c(c(C34C[C@H]5C[C@H](C3)C[C@@H](C4)C5)c3c(c2OC)OCO3)CCN1C(=O)OC(C)(C)C | < 5% | 17.6% | < 5% | < 5% | < 5% | < 5%
16 | COc1ccc2c(c1OC)C(=O)O[C@@H]2[C@H]1c2c(c(C3CCC(C)(C)CC3)c3c(c2OC)OCO3)CCN1C(=O)OC(C)(C)C | 29.6% | 47.6% | 7.49% | < 5% | < 5% | < 5%
17 | CCOP(=O)(CCc1c2c(c(OC)c3c1OCO3)[C@H]([C@H]1OC(=O)c3c1ccc(OC)c3OC)N(C(=O)OC(C)(C)C)CC2)OCC | 6.64% | 31.1% | 12.1% | < 5% | < 5% | < 5%
18 | COc1ccc2c(c1OC)C(=O)O[C@@H]2[C@H]1c2c(c(C3CCCCC3)c3c(c2OC)OCO3)CCN1C(=O)OC(C)(C)C | 6.53% | 46.1% | < 5% | < 5% | < 5% | < 5%
19 | COc1ccc2c(c1OC)C(=O)O[C@@H]2[C@H]1c2c(c(CC3(F)CN(C(=O)OC(C)(C)C)C3)c3c(c2OC)OCO3)CCN1C(=O)OC(C)(C)C | 42.5% | 61.5% | 43.9% | < 5% | 8.57% | < 5%
20 | COc1ccc2c(c1OC)C(=O)O[C@@H]2[C@H]1c2c(c(C3CCOC3)c3c(c2OC)OCO3)CCN1C(=O)OC(C)(C)C (some centres not stated) | 23.3% | 43.6% | 20.8% | < 5% | < 5% | 32.1%
21 | COc1ccc2c(c1OC)C(=O)O[C@@H]2[C@H]1c2c(c(C3CCCCCC3)c3c(c2OC)OCO3)CCN1C(=O)OC(C)(C)C | < 5% | 39.4% | 10.3% | < 5% | < 5% | 20.5%
22 | COc1ccc2c(c1OC)C(=O)O[C@@H]2[C@H]1c2c(c(CCCc3ccccc3)c3c(c2OC)OCO3)CCN1C(=O)OC(C)(C)C | 25.1% | 63.2% | 13.7% | < 5% | < 5% | < 5%
23 | COc1ccc2c(c1OC)C(=O)O[C@@H]2[C@H]1c2c(c(CC3CCOCC3)c3c(c2OC)OCO3)CCN1C(=O)OC(C)(C)C | 4.77% | 48.4% | 20.4% | < 5% | 23% | 13.2%
24 | COc1ccc2c(c1OC)C(=O)O[C@@H]2[C@H]1c2c(c(C3CCOCC3)c3c(c2OC)OCO3)CCN1C(=O)OC(C)(C)C | 4.36% | 36.8% | 12% | < 5% | < 5% | < 5%
25 | COc1ccc2c(c1OC)C(=O)O[C@@H]2[C@H]1c2c(c(CC3CN(C(=O)OC(C)(C)C)C3)c3c(c2OC)OCO3)CCN1C(=O)OC(C)(C)C | 63.1% | 59% | 48% | 10.6% | < 5% | < 5%
26 | COc1ccc2c(c1OC)C(=O)O[C@@H]2[C@H]1c2c(c(CC3CCCC3)c3c(c2OC)OCO3)CCN1C(=O)OC(C)(C)C | 20.8% | 51.3% | 6.68% | < 5% | < 5% | 12%
27 | Nc1ccn([C@@H]2O[C@H](CO)[C@@H](O)C2(F)F)c(=O)n1 [GEMCITABINE] | 95.7% | 74.1% | 65.2% | 62.3% | 61.4% | 69.7%
